Activity calls are given as the source filed them. No cut-off for these calls is given here.
Tests used:
[1] = target: T1, Tyrosinase (Mus musculus) (UniProt P11344); experiment: Inhibition of tyrosinase in mouse B16 cells assessed as reduction in melanin production at 500 uM after 3 days relative to control; format: cell-based
T1 sequence (whole entry): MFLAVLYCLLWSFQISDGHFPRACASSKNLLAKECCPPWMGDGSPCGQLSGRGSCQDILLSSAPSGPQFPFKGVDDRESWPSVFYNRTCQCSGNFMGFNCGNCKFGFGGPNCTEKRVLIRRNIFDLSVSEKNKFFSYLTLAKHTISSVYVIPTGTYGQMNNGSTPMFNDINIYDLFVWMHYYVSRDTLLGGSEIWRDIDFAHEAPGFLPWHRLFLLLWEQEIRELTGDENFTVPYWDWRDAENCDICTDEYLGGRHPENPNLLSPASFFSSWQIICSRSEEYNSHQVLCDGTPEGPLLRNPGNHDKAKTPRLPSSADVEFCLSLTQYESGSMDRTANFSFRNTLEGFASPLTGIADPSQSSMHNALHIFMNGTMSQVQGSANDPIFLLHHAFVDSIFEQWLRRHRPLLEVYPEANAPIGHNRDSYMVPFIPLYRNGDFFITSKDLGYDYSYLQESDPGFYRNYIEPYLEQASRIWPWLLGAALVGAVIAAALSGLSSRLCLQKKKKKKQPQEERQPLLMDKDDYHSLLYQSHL
Outline: (§1)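 Melanin content: B16 mouse melanoma cells were seeded at 1.5 × 10^4 cells/well and incubated 24 h. They were then exposed for 3 days to 125, 250 or 500 μM peptide in 5% FBS medium. Cells were harvested with 0.25% trypsin/1 mM EDTA, washed in PBS and lysed in 1 M NaOH, 1 h at 60 °C. Absorbance was read at 420 nm. Matched DMSO without peptide served as background.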

[2] = target: T2, Mushroom tyrosinase (Agaricus bisporus) (UniProt O42713+Q00024+C7FF04+C7FF05); experiment: Inhibition of mushroom tyrosinase diphenolase activity at 100 to 500 uM using L-DOPA as substrate
Outline: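 Diphenolase: 2.0 mM L-dopa (stock, 100 μL) was mixed with 0.1 M phosphate buffer pH 6.5 and peptide or water, then preincubated 10 min at 30 °C. Mushroom tyrosinase (1320 units/mL stock) was added and dopachrome followed at 475 nm, 30 °C. Residual activity = rate (ΔA475/min) with inhibitor ÷ rate with water × 100. IC50 was estimated manually from inhibition curves. Performed three times.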

[3] = target: T2, Mushroom tyrosinase (Agaricus bisporus); experiment: Inhibition of mushroom tyrosinase monophenolase activity at 100 to 500 uM using L-tyrosine as substrate
Outline: (§2)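 Monophenolase: 2.0 mM L-tyrosine (stock, 100 μL) in 0.1 M phosphate buffer pH 6.5 with peptide or water was preincubated 10 min at 30 °C. Mushroom tyrosinase (1320 units/mL stock) was added and absorbance at 475 nm monitored at 30 °C. Lag time was taken by extrapolating the linear dopachrome rise to the x-axis. Residual activity = (1/lag with inhibitor)/(1/lag with water) × 100. IC50 was read manually from curves. Triplicate.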

B16 = experiment: Cytotoxicity against mouse B16 cells assessed as reduction in cell viability at 125 to 500 uM after 3 days by WST1/MTT assay; format: cell-based; conditions: b16, 72 h
Outline: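 B16 mouse melanoma cells were grown in Eagle's MEM with Earle's salts, 5% or 10% FBS and 1% penicillin–streptomycin, 37 °C, 5% CO2. They were seeded at 1.0 × 10^3 cells/well and left 24 h. Medium was then replaced with 5% FBS medium containing peptide at 125, 250 or 500 μM. After 3 days, viability was read by WST-1. Matched DMSO without peptide served as background. Three independent experiments; mean ± SD.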

[4] = target: T1, Tyrosinase (Mus musculus); experiment: Inhibition of tyrosinase in mouse B16 cells assessed as reduction in melanin production at 125 to 500 uM after 3 days; format: cell-based; outline: as §1
Mushroom tyrosinase = Mushroom tyrosinase (Agaricus bisporus, UniProt O42713+Q00024+C7FF04+C7FF05); experiment: Inhibition of mushroom tyrosinase monophenolase activity using L-tyrosine as substrate; outline: as §2

**Q.** How did the inhibition [1] turn out when `OC[C@H]1O[C@@H](Oc2ccc(O)cc2)[C@H](O)[C@@H](O)[C@@H]1O` was run?
**A.** Its inhibition is “Active”.

**Q.** With H-DTVHGQW-OH as the compound, how does the inhibition [2] read?
**A.** Its inhibition is “inactive”.

**Q.** What about the inhibition [3] of the same compound?
**A.** The inhibition was “inactive”.

**Q.** Which results are given for H-HGGEGGRPY-OH?
**A.** Activity (B16): Non-Toxic; inhibition [4]: inactive; inhibition [2]: inactive; inhibition [3]: Active

**Q.** Which Activity (B16) does the source give for H-HPTSEVY-OH here?
**A.** Its Activity is “Non-Toxic”.

**Q.** What about the inhibition [4] of the same compound?
**A.** The inhibition was “inactive”.

**Q.** What about the inhibition [2] of the same compound?
**A.** The inhibition was “inactive”.

**Q.** And the inhibition [3]?
**A.** The inhibition was “Active”.

**Q.** H-LQPSHY-OH was tested. Which inhibition [1] did it give?
**A.** The inhibition was over 50%.

**Q.** And the IC50 (Mushroom tyrosinase)?
**A.** Its IC50 is 156 µM.

**Q.** And the Activity (B16)?
**A.** Its Activity is “Non-Toxic”.

**Q.** What about the inhibition [2] of the same compound?
**A.** Its inhibition is “inactive”.

**Q.** What does the source list for H-WEAGQDQR-OH?
**A.** inhibition [2]: inactive; inhibition [3]: inactive

**Q.** What does the source list for H-WEEEPEDER-OH?
**A.** inhibition [2]: inactive; inhibition [3]: inactive
